Drawing on ChEMBL document CHEMBL1154352, “Toll-like receptor 7 selective synthetic oligoribonucleotide agonists: synthesis and structure-activity relationship studies” (J Med Chem, 2009), this text covers Activity for five compounds.

The structures appear in SMILES notation. Activity calls are given as the source filed them. No cut-off for these calls is given here.

This assay is filed under the species Homo sapiens. In words: Immunostimulatory activity in human pDC assessed as induction of IP10 at 100 ug/ml after 24 hrs. Format: functional. In short, it runs like this:
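Human pDCs plated at 1 × 10^6 cells/mL; compounds in PBS added, 37 °C for 24 h; supernatant cytokines/chemokines by human Luminex multiplex kit.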
`Nc1ccn([C@@H]2O[C@H](COP(=O)(S)O[C@H]3[C@@H](O)[C@H](n4cnc5c(N)ncnc54)O[C@@H]3COP(=O)(S)O[C@H]3[C@@H](O)[C@H](n4ccc5c(=O)[nH]c(N)nc54)O[C@@H]3COP(=O)(S)O[C@H]3[C@@H](O)[C@H](n4ccc(=O)[nH]c4=O)O[C@@H]3COP(=O)(S)O[C@H]3[C@@H](O)[C@H](n4ccc5c(=O)[nH]c(N)nc54)O[C@@H]3COP(=O)(S)O[C@H]3[C@@H](O)[C@H](n4cnc5c(N)ncnc54)O[C@@H]3COP(=O)(S)O[C@H]3[C@@H](O)[C@H](n4cnc5c(N)ncnc54)O[C@@H]3CO)[C@@H](OP(=O)(S)OC[C@H]3O[C@@H](n4ccc5c(=O)[nH]c(N)nc54)[C@H](O)[C@@H]3OP(=O)(S)OC[C@H]3O[C@@H](n4cnc5c(N)ncnc54)[C@H](O)[C@@H]3OP(=O)(S)OC[C@H]3O[C@@H](n4ccc(=O)[nH]c4=O)[C@H](O)[C@@H]3OP(=O)(S)OC[C@H]3O[C@@H](n4ccc(=O)[nH]c4=O)[C@H](O)[C@@H]3OP(=O)(S)OCC(O)COP(=O)(S)O[C@H]3[C@@H](O)[C@H](n4ccc(=O)[nH]c4=O)O[C@@H]3COP(=O)(S)O[C@H]3[C@@H](O)[C@H](n4ccc(=O)[nH]c4=O)O[C@@H]3COP(=O)(S)O[C@H]3[C@@H](O)[C@H](n4cnc5c(N)ncnc54)O[C@@H]3COP(=O)(S)O[C@H]3[C@@H](O)[C@H](n4ccc5c(=O)[nH]c(N)nc54)O[C@@H]3COP(=O)(S)O[C@H]3[C@@H](O)[C@H](n4ccc(N)nc4=O)O[C@@H]3COP(=O)(S)O[C@H]3[C@@H](O)[C@H](n4cnc5c(N)ncnc54)O[C@@H]3COP(=O)(S)O[C@H]3[C@@H](O)[C@H](n4ccc5c(=O)[nH]c(N)nc54)O[C@@H]3COP(=O)(S)O[C@H]3[C@@H](O)[C@H](n4ccc(=O)[nH]c4=O)O[C@@H]3COP(=O)(S)O[C@H]3[C@@H](O)[C@H](n4ccc5c(=O)[nH]c(N)nc54)O[C@@H]3COP(=O)(S)O[C@H]3[C@@H](O)[C@H](n4cnc5c(N)ncnc54)O[C@@H]3COP(=O)(S)O[C@H]3[C@@H](O)[C@H](n4cnc5c(N)ncnc54)O[C@@H]3CO)[C@H]2O)c(=O)n1` (stereo not given in full): the outcome was Active. Next, `Nc1ccn([C@@H]2O[C@H](CO[C@H]3[C@@H](O)[C@H](n4cnc5c(N)ncnc54)O[C@@H]3COP(=O)(S)O[C@H]3[C@@H](O)[C@H](n4ccc5c(=O)[nH]c(N)nc54)O[C@@H]3COP(=O)(S)O[C@H]3[C@@H](O)[C@H](n4ccc(=O)[nH]c4=O)O[C@@H]3COP(=O)(S)O[C@H]3[C@@H](O)[C@H](n4cnc5c(N)ncnc54)O[C@@H]3COP(=O)(S)O[C@H]3[C@@H](O)[C@H](n4ccc5c(=O)[nH]c(N)nc54)O[C@@H]3COP(=O)(S)O[C@H]3[C@@H](O)[C@H](n4ccc(=O)[nH]c4=O)O[C@@H]3CO)[C@@H](OP(=O)(S)OC[C@H]3O[C@@H](n4ccc5c(=O)[nH]c(N)nc54)[C@H](O)[C@@H]3OP(=O)(S)OC[C@H]3O[C@@H](n4cnc5c(N)ncnc54)[C@H](O)[C@@H]3OP(=O)(S)OC[C@H]3O[C@@H](n4ccc(=O)[nH]c4=O)[C@H](O)[C@@H]3OP(=O)(S)OC[C@H]3O[C@@H](n4ccc(=O)[nH]c4=O)[C@H](O)[C@@H]3OP(=O)(S)OCC(O)COP(=O)(S)O[C@H]3[C@@H](O)[C@H](n4ccc(=O)[nH]c4=O)O[C@@H]3COP(=O)(S)O[C@H]3[C@@H](O)[C@H](n4ccc(=O)[nH]c4=O)O[C@@H]3COP(=O)(S)O[C@H]3[C@@H](O)[C@H](n4cnc5c(N)ncnc54)O[C@@H]3COP(=O)(S)O[C@H]3[C@@H](O)[C@H](n4ccc5c(=O)[nH]c(N)nc54)O[C@@H]3COP(=O)(S)O[C@H]3[C@@H](O)[C@H](n4ccc(N)nc4=O)O[C@@H]3CO[C@H]3[C@@H](O)[C@H](n4cnc5c(N)ncnc54)O[C@@H]3COP(=O)(S)O[C@H]3[C@@H](O)[C@H](n4ccc5c(=O)[nH]c(N)nc54)O[C@@H]3COP(=O)(S)O[C@H]3[C@@H](O)[C@H](n4ccc(=O)[nH]c4=O)O[C@@H]3COP(=O)(S)O[C@H]3[C@@H](O)[C@H](n4cnc5c(N)ncnc54)O[C@@H]3COP(=O)(S)O[C@H]3[C@@H](O)[C@H](n4ccc5c(=O)[nH]c(N)nc54)O[C@@H]3COP(=O)(S)O[C@H]3[C@@H](O)[C@H](n4ccc(=O)[nH]c4=O)O[C@@H]3CO)[C@H]2O)c(=O)n1` (stereo not given in full): “Active”; `Nc1ccn([C@@H]2O[C@H](COP(=O)(S)O[C@H]3[C@@H](O)[C@H](n4cnc5c(=O)[nH]c(N)nc54)O[C@@H]3COP(=O)(S)O[C@H]3[C@@H](O)[C@H](n4ccc(=O)[nH]c4=O)O[C@@H]3COP(=O)(S)OCCCO)[C@@H](OP(=O)(S)OC[C@H]3O[C@@H](n4ccc(=O)[nH]c4=O)[C@H](O)[C@@H]3OP(=O)(S)OC[C@H]3O[C@@H](n4cnc5c(=O)[nH]c(N)nc54)[C@H](O)[C@@H]3OP(=O)(S)OC[C@H]3O[C@@H](n4ccc(N)nc4=O)[C@H](O)[C@@H]3OP(=O)(S)OC[C@H]3O[C@@H](n4ccc(=O)[nH]c4=O)[C@H](O)[C@@H]3OP(=O)(S)OC[C@H]3O[C@@H](n4ccc(=O)[nH]c4=O)[C@H](O)[C@@H]3OP(=O)(S)OC[C@H]3O[C@@H](n4cnc5c(=O)[nH]c(N)nc54)[C@H](O)[C@@H]3OP(=O)(S)OC[C@H]3O[C@@H](n4ccc(=O)[nH]c4=O)[C@H](O)[C@@H]3OP(=O)(S)OC[C@H]3O[C@@H](n4cnc5c(=O)[nH]c(N)nc54)[C@H](O)[C@@H]3OP(=O)(S)OCC(O)COP(=O)(S)O[C@H]3[C@@H](O)[C@H](n4cnc5c(=O)[nH]c(N)nc54)O[C@@H]3COP(=O)(S)O[C@H]3[C@@H](O)[C@H](n4ccc(=O)[nH]c4=O)O[C@@H]3COP(=O)(S)O[C@H]3[C@@H](O)[C@H](n4cnc5c(=O)[nH]c(N)nc54)O[C@@H]3COP(=O)(S)O[C@H]3[C@@H](O)[C@H](n4ccc(=O)[nH]c4=O)O[C@@H]3COP(=O)(S)O[C@H]3[C@@H](O)[C@H](n4ccc(=O)[nH]c4=O)O[C@@H]3COP(=O)(S)O[C@H]3[C@@H](O)[C@H](n4ccc(N)nc4=O)O[C@@H]3COP(=O)(S)O[C@H]3[C@@H](O)[C@H](n4cnc5c(=O)[nH]c(N)nc54)O[C@@H]3COP(=O)(S)O[C@H]3[C@@H](O)[C@H](n4ccc(=O)[nH]c4=O)O[C@@H]3COP(=O)(S)O[C@H]3[C@@H](O)[C@H](n4ccc(N)nc4=O)O[C@@H]3COP(=O)(S)O[C@H]3[C@@H](O)[C@H](n4cnc5c(=O)[nH]c(N)nc54)O[C@@H]3COP(=O)(S)O[C@H]3[C@@H](O)[C@H](n4ccc(=O)[nH]c4=O)O[C@@H]3COP(=O)(S)OCCCO)[C@H]2O)c(=O)n1` (stereo not given in full): “Active”; `Nc1ncnc2c1ncn2[C@@H]1O[C@H](CO)[C@@H](OP(=O)(S)OC[C@H]2O[C@@H](n3cnc4c(N)ncnc43)[C@H](O)[C@@H]2OP(=O)(S)OC[C@H]2O[C@@H](n3cnc4c(N)ncnc43)[C@H](O)[C@@H]2OP(=O)(S)OC[C@H]2O[C@@H](n3cnc4c(N)ncnc43)[C@H](O)[C@@H]2OP(=O)(S)OC[C@H]2O[C@@H](n3cnc4c(N)ncnc43)[C@H](O)[C@@H]2OP(=O)(S)OC[C@H]2O[C@@H](n3cnc4c(N)ncnc43)[C@H](O)[C@@H]2OP(=O)(S)OC[C@H]2O[C@@H](n3cnc4c(N)ncnc43)[C@H](O)[C@@H]2OP(=O)(S)OC[C@H]2O[C@@H](n3cnc4c(N)ncnc43)[C@H](O)[C@@H]2OP(=O)(S)OC[C@H]2O[C@@H](n3cnc4c(N)ncnc43)[C@H](O)[C@@H]2OP(=O)(S)OC[C@H]2O[C@@H](n3cnc4c(N)ncnc43)[C@H](O)[C@@H]2OP(=O)(S)OC[C@H]2O[C@@H](n3cnc4c(N)ncnc43)[C@H](O)[C@@H]2OP(=O)(S)OCC(O)COP(=O)(S)O[C@H]2[C@@H](O)[C@H](n3cnc4c(N)ncnc43)O[C@@H]2COP(=O)(S)O[C@H]2[C@@H](O)[C@H](n3cnc4c(N)ncnc43)O[C@@H]2COP(=O)(S)O[C@H]2[C@@H](O)[C@H](n3cnc4c(N)ncnc43)O[C@@H]2COP(=O)(S)O[C@H]2[C@@H](O)[C@H](n3cnc4c(N)ncnc43)O[C@@H]2COP(=O)(S)O[C@H]2[C@@H](O)[C@H](n3cnc4c(N)ncnc43)O[C@@H]2COP(=O)(S)O[C@H]2[C@@H](O)[C@H](n3cnc4c(N)ncnc43)O[C@@H]2COP(=O)(S)O[C@H]2[C@@H](O)[C@H](n3cnc4c(N)ncnc43)O[C@@H]2COP(=O)(S)O[C@H]2[C@@H](O)[C@H](n3cnc4c(N)ncnc43)O[C@@H]2COP(=O)(S)O[C@H]2[C@@H](O)[C@H](n3cnc4c(N)ncnc43)O[C@@H]2COP(=O)(S)O[C@H]2[C@@H](O)[C@H](n3cnc4c(N)ncnc43)O[C@@H]2COP(=O)(S)O[C@H]2[C@@H](O)[C@H](n3cnc4c(N)ncnc43)O[C@@H]2CO)[C@H]1O` (stereo not given in full): “inactive”. Next, `Nc1ccn([C@@H]2O[C@H](COP(O)(=S)O[C@H]3[C@@H](O)[C@H](n4ccc(=O)[nH]c4=O)O[C@@H]3COP(O)(=S)O[C@H]3[C@@H](O)[C@H](n4ccc(=O)[nH]c4=O)O[C@@H]3COP(O)(=S)O[C@H]3[C@@H](O)[C@H](n4ccc(N)nc4=O)O[C@@H]3COP(O)(=S)O[C@H]3[C@@H](O)[C@H](n4ccc5c(=O)[nH]c(N)nc54)O[C@@H]3COP(O)(=S)O[C@H]3[C@@H](O)[C@H](n4ccc(=O)[nH]c4=O)O[C@@H]3COP(O)(=S)O[C@H]3[C@@H](O)[C@H](n4ccc(N)nc4=O)O[C@@H]3COP(O)(=S)O[C@H]3[C@@H](O)[C@H](n4ccc5c(=O)[nH]c(N)nc54)O[C@@H]3COP(O)(=S)O[C@H]3[C@@H](O)[C@H](n4ccc(=O)[nH]c4=O)O[C@@H]3CO)[C@@H](OP(O)(=S)OC[C@H]3O[C@@H](n4ccc(=O)[nH]c4=O)[C@H](O)[C@@H]3OP(O)(=S)OC[C@H]3O[C@@H](n4ccc5c(=O)[nH]c(N)nc54)[C@H](O)[C@@H]3OP(O)(=S)OCC(O)COP(O)(=S)O[C@H]3[C@@H](O)[C@H](n4ccc5c(=O)[nH]c(N)nc54)O[C@@H]3COP(O)(=S)O[C@H]3[C@@H](O)[C@H](n4ccc(=O)[nH]c4=O)O[C@@H]3COP(O)(=S)O[C@H]3[C@@H](O)[C@H](n4ccc(N)nc4=O)O[C@@H]3COP(O)(=S)O[C@H]3[C@@H](O)[C@H](n4ccc(=O)[nH]c4=O)O[C@@H]3COP(O)(=S)O[C@H]3[C@@H](O)[C@H](n4ccc(=O)[nH]c4=O)O[C@@H]3COP(O)(=S)O[C@H]3[C@@H](O)[C@H](n4ccc(N)nc4=O)O[C@@H]3COP(O)(=S)O[C@H]3[C@@H](O)[C@H](n4ccc5c(=O)[nH]c(N)nc54)O[C@@H]3COP(O)(=S)O[C@H]3[C@@H](O)[C@H](n4ccc(=O)[nH]c4=O)O[C@@H]3COP(O)(=S)O[C@H]3[C@@H](O)[C@H](n4ccc(N)nc4=O)O[C@@H]3COP(O)(=S)O[C@H]3[C@@H](O)[C@H](n4ccc5c(=O)[nH]c(N)nc54)O[C@@H]3COP(O)(=S)O[C@H]3[C@@H](O)[C@H](n4ccc(=O)[nH]c4=O)O[C@@H]3CO)[C@H]2O)c(=O)n1` (stereo not given in full): “Active”.
